Source: ChEMBL document CHEMBL1157595, “Synthesis and biological evaluation of botulinum neurotoxin a protease inhibitors” (J Med Chem, 2010)
Calls of active or inactive are those of the source. The calls are words filed in the database; no cut-off is given here.

Target: T1, Botulinum neurotoxin type A (Clostridium botulinum, UniProt P0DPI0)
Test: Inhibition of Clostridium botulinum toxin BoNT/A light chain by FRET assay
Settings: not given
Method in brief: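 Recombinant BoNT/A light chain was assayed by FRET substrate cleavage in 50 mM HEPES–0.05% Tween, pH 7.4. Reactions were stopped with acetic acid (0.5% final), and cleaved substrate fluorescence was read at 485 nm after excitation at 398 nm.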

T1 sequence (P0DPI0 2-448 limits assumed): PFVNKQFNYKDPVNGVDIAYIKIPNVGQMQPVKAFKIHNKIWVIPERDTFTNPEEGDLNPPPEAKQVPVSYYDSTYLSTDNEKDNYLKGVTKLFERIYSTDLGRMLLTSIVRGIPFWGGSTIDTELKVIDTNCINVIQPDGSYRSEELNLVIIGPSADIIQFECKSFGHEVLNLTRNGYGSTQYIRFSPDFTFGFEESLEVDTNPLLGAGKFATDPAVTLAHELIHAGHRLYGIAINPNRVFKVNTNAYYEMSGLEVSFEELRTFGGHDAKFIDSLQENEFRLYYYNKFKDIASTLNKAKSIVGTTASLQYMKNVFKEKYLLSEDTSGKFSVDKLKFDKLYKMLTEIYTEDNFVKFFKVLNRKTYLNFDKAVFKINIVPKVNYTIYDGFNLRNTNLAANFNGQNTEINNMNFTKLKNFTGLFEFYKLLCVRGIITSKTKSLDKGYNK

SMILES | IC50 [µM]
c1cc(C2=NCCN2)ccc1Oc1ccc(-c2cc3ccc(C4=NCCN4)cc3[nH]2)nc1 | 69
c1cc(C2=NCCN2)ccc1Oc1ccc(-c2cc3ccc(C4=NCCN4)cc3s2)cc1 | 7.1
c1cc(-c2cc3ccc(C4=NCCN4)cc3s2)ccc1C1=NCCN1 | 43
N#Cc1ccc(Oc2ccc(-c3cc4ccc(C#N)cc4[nH]3)cc2)cc1 | > 100
N#Cc1ccc(Oc2ccc(-c3cc4ccc(C#N)cc4[nH]3)cc2)c(Cl)c1 | > 100
c1cc(C2=NCCCN2)ccc1Oc1ccc(-c2cc3ccc(C4=NCCCN4)cc3s2)cc1 | 54
N=C(N)c1ccc(Oc2ccc(-c3cc4ccc(C(=N)N)cc4[nH]3)cc2)cc1 | 11
c1cc(C2=NCCCN2)ccc1Oc1ccc(-c2nc3ccc(C4=NCCCN4)cc3[nH]2)cc1 | 28
c1cc(C2=NCCCN2)ccc1Oc1ccc(-c2cc3ccc(C4=NCCCN4)cc3[nH]2)cc1 | 21
N#Cc1ccc(Oc2ccc(-c3cc4ccc(C#N)cc4[nH]3)nc2)cc1 | > 100
c1cc(C2=NCCN2)ccc1Oc1ccc(-c2cc3ccc(C4=NCCN4)cc3[nH]2)cc1 | 12.5
Clc1ccc2cc(-c3ccc(Oc4ccc(C5=NCCN5)cc4)cc3)[nH]c2c1 | > 100
c1cc(-c2cc3ccc(C4=NCCCN4)cc3s2)ccc1C1=NCCCN1 | > 100
NC(=O)c1ccc(Oc2ccc(-c3cc4ccc(C(N)=O)cc4[nH]3)cc2)cc1 | > 100
c1cc(C2=NCCN2)ccc1Oc1ccc(-c2nc3ccc(C4=NCCN4)cc3[nH]2)cc1 | 24.5
c1cc(-c2cc3ccc(C4=NCCN4)cc3[nH]2)ccc1C1=NCCN1 | 20
N#Cc1ccc(Oc2ccc(-c3cc4ccc(C(=N)N)cc4[nH]3)cc2)cc1 | > 25
c1cc(C2=NCCCN2)ccc1Oc1ccc(-c2cc3ccc(C4=NCCCN4)cc3[nH]2)nc1 | 67
c1cc(-c2cc3ccc(C4=NCCCN4)cc3[nH]2)ccc1C1=NCCCN1 | > 100
OC1CN=C(c2ccc(Oc3ccc(-c4cc5ccc(C6=NCC(O)CN6)cc5[nH]4)cc3)cc2)NC1 (configuration not stated) | 7.3
CN(C)CC/N=C(\N)c1ccc(Oc2ccc(-c3cc4ccc(/C(N)=N/CCN(C)C)cc4[nH]3)cc2)cc1 | 2.5
Clc1ccc(Oc2ccc(-c3cc4ccc(C5=NCCN5)cc4[nH]3)cc2)c(Cl)c1 | > 25
N#Cc1ccc(Oc2ccc(-c3cc4ccc(C5=NCCN5)cc4[nH]3)cc2)c(Cl)c1 | 30

Target: T1, Botulinum neurotoxin type A
Test: Inhibition of Clostridium botulinum toxin BoNT/A light chain by HPLC-based assay
Settings: not given
Method in brief: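 Secondary HPLC-based cleavage assay with recombinant BoNT/A light chain, used to confirm FRET data. Values are the average of two experiments with variation under 10%.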

SMILES | IC50 [µM]
c1cc(C2=NCCN2)ccc1Oc1ccc(-c2cc3ccc(C4=NCCN4)cc3[nH]2)nc1 | > 100
c1cc(C2=NCCN2)ccc1Oc1ccc(-c2cc3ccc(C4=NCCN4)cc3s2)cc1 | 25
N=C(N)c1ccc(Oc2ccc(-c3cc4ccc(C(=N)N)cc4[nH]3)cc2)cc1 | 17
c1cc(C2=NCCCN2)ccc1Oc1ccc(-c2nc3ccc(C4=NCCCN4)cc3[nH]2)cc1 | 41
c1cc(C2=NCCCN2)ccc1Oc1ccc(-c2cc3ccc(C4=NCCCN4)cc3[nH]2)cc1 | 43
c1cc(C2=NCCN2)ccc1Oc1ccc(-c2cc3ccc(C4=NCCN4)cc3[nH]2)cc1 | 9.4
c1cc(C2=NCCCN2)ccc1Oc1ccc(-c2cc3ccc(C4=NCCCN4)cc3[nH]2)nc1 | > 100
CN(C)CC/N=C(\N)c1ccc(Oc2ccc(-c3cc4ccc(/C(N)=N/CCN(C)C)cc4[nH]3)cc2)cc1 | 4.4
Clc1ccc(Oc2ccc(-c3cc4ccc(C5=NCCN5)cc4[nH]3)cc2)c(Cl)c1 | 52

Target: T2, Lethal factor (Bacillus anthracis, UniProt P15917)
T2 sequence (P15917 whole entry): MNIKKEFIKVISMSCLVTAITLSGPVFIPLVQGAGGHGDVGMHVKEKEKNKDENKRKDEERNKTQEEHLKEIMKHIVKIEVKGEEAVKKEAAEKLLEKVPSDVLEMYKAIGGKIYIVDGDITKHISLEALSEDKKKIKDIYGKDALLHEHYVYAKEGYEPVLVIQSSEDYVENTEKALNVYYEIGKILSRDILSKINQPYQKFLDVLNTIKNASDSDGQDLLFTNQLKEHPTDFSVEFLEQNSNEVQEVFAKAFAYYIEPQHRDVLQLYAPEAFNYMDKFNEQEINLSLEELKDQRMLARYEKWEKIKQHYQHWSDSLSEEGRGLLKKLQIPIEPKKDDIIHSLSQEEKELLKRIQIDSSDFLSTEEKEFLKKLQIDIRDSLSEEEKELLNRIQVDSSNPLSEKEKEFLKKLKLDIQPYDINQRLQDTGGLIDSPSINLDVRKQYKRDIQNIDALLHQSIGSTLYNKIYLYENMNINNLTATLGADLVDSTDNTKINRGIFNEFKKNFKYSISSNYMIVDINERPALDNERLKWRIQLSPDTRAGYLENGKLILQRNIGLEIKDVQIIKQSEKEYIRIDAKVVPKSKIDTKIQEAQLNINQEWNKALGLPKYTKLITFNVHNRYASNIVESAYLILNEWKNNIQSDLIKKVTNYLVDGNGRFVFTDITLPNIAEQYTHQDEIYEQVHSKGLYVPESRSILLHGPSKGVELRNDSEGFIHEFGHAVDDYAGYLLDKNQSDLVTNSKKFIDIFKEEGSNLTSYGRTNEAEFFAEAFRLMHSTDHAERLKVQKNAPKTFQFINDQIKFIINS
Test: Inhibition of Bacillus anthracis anthrax lethal factor by FRET assay
Settings: not given

SMILES | IC50 [µM]
c1cc(C2=NCCN2)ccc1Oc1ccc(-c2cc3ccc(C4=NCCN4)cc3[nH]2)nc1 | 55
c1cc(C2=NCCN2)ccc1Oc1ccc(-c2cc3ccc(C4=NCCN4)cc3s2)cc1 | 18
c1cc(-c2cc3ccc(C4=NCCN4)cc3s2)ccc1C1=NCCN1 | > 100
c1cc(C2=NCCCN2)ccc1Oc1ccc(-c2cc3ccc(C4=NCCCN4)cc3s2)cc1 | > 100
N=C(N)c1ccc(Oc2ccc(-c3cc4ccc(C(=N)N)cc4[nH]3)cc2)cc1 | 35
c1cc(C2=NCCCN2)ccc1Oc1ccc(-c2cc3ccc(C4=NCCCN4)cc3[nH]2)cc1 | > 100
N#Cc1ccc(Oc2ccc(-c3cc4ccc(C#N)cc4[nH]3)nc2)cc1 | > 100
c1cc(C2=NCCN2)ccc1Oc1ccc(-c2cc3ccc(C4=NCCN4)cc3[nH]2)cc1 | 43
Clc1ccc2cc(-c3ccc(Oc4ccc(C5=NCCN5)cc4)cc3)[nH]c2c1 | 51
NC(=O)c1ccc(Oc2ccc(-c3cc4ccc(C(N)=O)cc4[nH]3)cc2)cc1 | > 100
c1cc(-c2cc3ccc(C4=NCCN4)cc3[nH]2)ccc1C1=NCCN1 | 49
N#Cc1ccc(Oc2ccc(-c3cc4ccc(C(=N)N)cc4[nH]3)cc2)cc1 | > 100
c1cc(C2=NCCCN2)ccc1Oc1ccc(-c2cc3ccc(C4=NCCCN4)cc3[nH]2)nc1 | > 100
c1cc(-c2cc3ccc(C4=NCCCN4)cc3[nH]2)ccc1C1=NCCCN1 | > 100
OC1CN=C(c2ccc(Oc3ccc(-c4cc5ccc(C6=NCC(O)CN6)cc5[nH]4)cc3)cc2)NC1 (configuration not stated) | > 100
CN(C)CC/N=C(\N)c1ccc(Oc2ccc(-c3cc4ccc(/C(N)=N/CCN(C)C)cc4[nH]3)cc2)cc1 | 28
Clc1ccc(Oc2ccc(-c3cc4ccc(C5=NCCN5)cc4[nH]3)cc2)c(Cl)c1 | > 100
N#Cc1ccc(Oc2ccc(-c3cc4ccc(C5=NCCN5)cc4[nH]3)cc2)c(Cl)c1 | > 100

Tested on: not listed separately
Test: Selectivity ratio of IC50 for Bacillus anthracis anthrax lethal factor to IC50 for Clostridium botulinum toxin BoNT/A light chain
Settings: not given

SMILES | Ratio IC50
OC1CN=C(c2ccc(Oc3ccc(-c4cc5ccc(C6=NCC(O)CN6)cc5[nH]4)cc3)cc2)NC1 (configuration not stated) | 10
CN(C)CC/N=C(\N)c1ccc(Oc2ccc(-c3cc4ccc(/C(N)=N/CCN(C)C)cc4[nH]3)cc2)cc1 | 10

Target: T3, Botulinum neurotoxin type B (Clostridium botulinum) (UniProt P10844)
T3 sequence (whole entry): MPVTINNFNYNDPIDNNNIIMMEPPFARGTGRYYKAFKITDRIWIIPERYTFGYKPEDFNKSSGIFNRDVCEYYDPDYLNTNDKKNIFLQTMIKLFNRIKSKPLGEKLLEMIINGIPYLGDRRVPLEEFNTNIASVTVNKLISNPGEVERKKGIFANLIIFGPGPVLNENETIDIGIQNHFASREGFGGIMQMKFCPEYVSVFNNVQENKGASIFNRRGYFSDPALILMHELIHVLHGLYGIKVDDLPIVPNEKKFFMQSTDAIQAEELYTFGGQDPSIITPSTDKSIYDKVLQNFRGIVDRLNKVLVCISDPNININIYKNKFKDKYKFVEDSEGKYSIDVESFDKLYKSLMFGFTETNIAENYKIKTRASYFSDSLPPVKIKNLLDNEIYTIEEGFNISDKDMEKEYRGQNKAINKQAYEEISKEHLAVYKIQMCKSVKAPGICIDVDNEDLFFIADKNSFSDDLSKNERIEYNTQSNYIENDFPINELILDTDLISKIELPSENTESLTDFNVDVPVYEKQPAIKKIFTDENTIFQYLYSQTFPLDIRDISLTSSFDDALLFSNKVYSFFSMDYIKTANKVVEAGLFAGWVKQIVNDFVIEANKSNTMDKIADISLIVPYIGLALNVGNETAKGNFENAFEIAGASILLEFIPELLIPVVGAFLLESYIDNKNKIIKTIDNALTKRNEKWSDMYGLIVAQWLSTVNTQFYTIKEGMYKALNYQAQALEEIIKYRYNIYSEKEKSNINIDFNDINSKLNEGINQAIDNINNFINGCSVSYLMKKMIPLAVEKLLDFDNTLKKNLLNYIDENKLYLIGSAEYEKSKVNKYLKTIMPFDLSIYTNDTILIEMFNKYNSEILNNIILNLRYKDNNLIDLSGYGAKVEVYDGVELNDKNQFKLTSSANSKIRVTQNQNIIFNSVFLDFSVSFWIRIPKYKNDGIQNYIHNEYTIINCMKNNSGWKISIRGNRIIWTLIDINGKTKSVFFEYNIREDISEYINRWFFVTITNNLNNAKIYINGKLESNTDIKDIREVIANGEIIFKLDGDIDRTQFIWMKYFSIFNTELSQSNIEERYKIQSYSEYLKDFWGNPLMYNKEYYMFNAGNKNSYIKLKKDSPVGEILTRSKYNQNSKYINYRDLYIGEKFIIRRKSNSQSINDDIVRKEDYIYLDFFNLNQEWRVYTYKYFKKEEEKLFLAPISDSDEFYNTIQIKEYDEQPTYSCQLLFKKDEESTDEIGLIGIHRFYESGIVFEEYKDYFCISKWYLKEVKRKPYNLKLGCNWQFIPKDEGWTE
Test: Inhibition of Clostridium botulinum toxin BoNT/B
Settings: not given

SMILES | inhibition
c1cc(-c2cc3ccc(C4=NCCN4)cc3[nH]2)ccc1C1=NCCN1 | inactive
CN(C)CC/N=C(\N)c1ccc(Oc2ccc(-c3cc4ccc(/C(N)=N/CCN(C)C)cc4[nH]3)cc2)cc1 | inactive

Target: T4, Interstitial collagenase (Homo sapiens) (UniProt P03956)
T4 sequence (whole entry): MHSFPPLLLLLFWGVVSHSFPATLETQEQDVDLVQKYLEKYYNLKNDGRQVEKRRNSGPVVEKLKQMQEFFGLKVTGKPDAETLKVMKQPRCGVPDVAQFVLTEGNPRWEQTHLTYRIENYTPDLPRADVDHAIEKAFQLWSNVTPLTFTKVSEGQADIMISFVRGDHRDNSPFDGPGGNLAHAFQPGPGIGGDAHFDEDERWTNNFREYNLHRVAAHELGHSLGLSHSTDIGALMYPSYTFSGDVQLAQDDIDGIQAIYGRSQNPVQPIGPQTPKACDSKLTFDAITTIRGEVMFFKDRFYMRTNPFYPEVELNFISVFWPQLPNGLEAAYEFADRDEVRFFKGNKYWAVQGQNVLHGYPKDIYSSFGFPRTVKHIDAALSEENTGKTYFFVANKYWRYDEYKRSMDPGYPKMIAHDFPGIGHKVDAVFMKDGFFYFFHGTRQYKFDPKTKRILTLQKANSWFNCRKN
Test: Inhibition of human MMP1
Settings: not given

SMILES | inhibition
c1cc(-c2cc3ccc(C4=NCCN4)cc3[nH]2)ccc1C1=NCCN1 | inactive
CN(C)CC/N=C(\N)c1ccc(Oc2ccc(-c3cc4ccc(/C(N)=N/CCN(C)C)cc4[nH]3)cc2)cc1 | inactive

Target: Matrix metalloproteinase-9 (Homo sapiens) (UniProt P14780)
Sequence (P14780 whole entry): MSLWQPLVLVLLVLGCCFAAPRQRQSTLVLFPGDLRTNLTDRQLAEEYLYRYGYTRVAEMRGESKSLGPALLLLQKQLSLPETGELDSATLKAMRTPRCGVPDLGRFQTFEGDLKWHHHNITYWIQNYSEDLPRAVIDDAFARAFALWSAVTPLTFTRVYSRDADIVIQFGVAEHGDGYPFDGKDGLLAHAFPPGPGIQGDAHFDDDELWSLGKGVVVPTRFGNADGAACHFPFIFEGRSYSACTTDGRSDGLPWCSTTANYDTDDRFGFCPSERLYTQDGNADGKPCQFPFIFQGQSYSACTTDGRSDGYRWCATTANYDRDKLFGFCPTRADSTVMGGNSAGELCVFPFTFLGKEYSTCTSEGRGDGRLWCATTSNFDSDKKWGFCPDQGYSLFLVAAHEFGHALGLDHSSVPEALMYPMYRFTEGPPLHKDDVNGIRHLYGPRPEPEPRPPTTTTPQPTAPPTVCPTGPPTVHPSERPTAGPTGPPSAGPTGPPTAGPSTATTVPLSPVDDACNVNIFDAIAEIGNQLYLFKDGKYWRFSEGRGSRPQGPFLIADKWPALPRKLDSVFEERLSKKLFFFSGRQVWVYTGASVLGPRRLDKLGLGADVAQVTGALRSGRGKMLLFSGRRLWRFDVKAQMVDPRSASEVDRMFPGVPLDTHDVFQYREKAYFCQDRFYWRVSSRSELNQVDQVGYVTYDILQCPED
Test: Inhibition of human MMP9
Settings: not given

SMILES | inhibition
c1cc(-c2cc3ccc(C4=NCCN4)cc3[nH]2)ccc1C1=NCCN1 | inactive
CN(C)CC/N=C(\N)c1ccc(Oc2ccc(-c3cc4ccc(/C(N)=N/CCN(C)C)cc4[nH]3)cc2)cc1 | inactive

Target: T1, Botulinum neurotoxin type A
Test: Inhibition of Clostridium botulinum toxin BoNT/A light chain
Settings: not given

SMILES | IC50 [µM] | Ki [µM]
CCOc1ccc(C(Nc2cccnc2)c2cc(Cl)c3cccnc3c2O)cc1 (configuration not stated) | 0.5 | 
NCCCCCCCNCCCCCCCNC(=O)c1cc(CCC(=O)NO)c(CCC(O)(c2ccccc2)c2ccccc2)[nH]1 | < 1 | 0.76

Target: Botulinum neurotoxin type A (Clostridium botulinum) (UniProt P0DPI0)
Sequence (P0DPI0 2-448 limits assumed): as the sequence (P0DPI0 2-448 limits assumed) above
Settings: 20 uM

SMILES | inhibition [%]
N=C(N)c1ccc(Oc2ccc(-c3cc4ccc(C(=N)N)cc4[nH]3)cc2)cc1 | 75
